# Several values for one entry are separate records, joined by “and”; a condition that tells them apart may be missing. Equal values may be shown once.
# Assays:
# [1] = test system: NKT cells; test: In vivo stimulation of NKT cells, serum cytokines by cytometric bead array; set-up: species or system mice; settings: 1 μg i.p.
# In short: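 Mice received 1 μg test glycolipid i.p. in 200 μL PBS. Serum was collected at 2 and 24 hr, and IFN-γ and IL-4 were quantified by cytometric bead array. Ratio taken as serum IFN-γ at 24 hr over IL-4 at 2 hr. Results combine three independent experiments, 10 mice per group.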
# [2] = test system: spleen cells; test: Cytometric bead array of 72 hr splenocyte culture supernatants; assay type: cell-based, C57BL/6 mice; settings: 72 hr spleen cell cultures, CBA
# In short: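 C57BL/6 splenocytes (5×10^5/well) pulsed with test glycolipid at 100, 10 or 1 ng/ml and cultured overnight. Medium was then replaced without further glycolipid, and supernatants were harvested at 72 hr. Mean ± SEM of three independent experiments (IL-10: two), each the mean of duplicate cultures.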
# [3] = test system: Vβ7 NKT TCR / CD1d-Ag; test: SPR of Vβ7 NKT TCR binding to glycolipid-loaded CD1d; set-up: species or system mouse
# In short: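 Refolded mouse Vα14-Vβ7 NKT TCR flowed over glycolipid-loaded mouse CD1d (baculovirus-expressed, BirA/His-tagged) captured on streptavidin chips; CD1d-endogenous lipid surface subtracted. 25°C, HEPES buffer pH 7.4, 150 mM NaCl, 0.005% P20. Kinetics: 300–500 RU, 0.19–25 μM, 50 μl/min for 60 s, 1:1 Langmuir fit, duplicate. Steady-state: 2000 RU, 0.039–40 μM, 5 μl/min for 90 s, one-site fit.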
# [4] = test system: spleen NKT cells; test: CFSE proliferation assay of spleen NKT cells; assay type: cell-based, C57BL/6 mice; settings: 72 hr, 100, 10 and 1 ng/ml
# [5] = biological target: T1, Vβ8.2 NKT TCR (Vα14-Vβ8.2) / CD1d-Ag (Mus musculus, UniProt P11609+Z9CWY5XBV8); test: SPR of Vβ8.2 NKT TCR binding to glycolipid-loaded CD1d; settings: for ka / kd: SPR kinetic experiment, 25°C, 1:1 Langmuir model
# T1 sequence (P11609 22-305 limits assumed): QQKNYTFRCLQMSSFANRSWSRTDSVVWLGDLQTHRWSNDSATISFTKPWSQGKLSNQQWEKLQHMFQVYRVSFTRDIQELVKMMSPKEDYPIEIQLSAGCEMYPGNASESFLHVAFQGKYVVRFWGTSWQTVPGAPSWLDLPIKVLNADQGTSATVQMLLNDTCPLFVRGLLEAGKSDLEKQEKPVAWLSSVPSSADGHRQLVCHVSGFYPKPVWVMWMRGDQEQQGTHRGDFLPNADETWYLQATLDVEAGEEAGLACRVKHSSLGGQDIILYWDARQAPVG
# T1 sequence (P01887 21-119): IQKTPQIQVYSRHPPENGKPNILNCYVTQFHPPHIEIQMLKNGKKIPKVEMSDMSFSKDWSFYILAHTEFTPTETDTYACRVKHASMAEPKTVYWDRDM
# [6] = test system: spleen NKT cells; test: Intracellular cytokine staining for IFN-γ in spleen NKT cells at 8 hours; assay type: cell-based, C57BL/6 mice; settings: highest dose 100 ng/ml, ICS
# In short: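 Splenocytes from C57BL/6 mice (5×10^5/well) were cultured 8 hr with test glycolipid (100, 10, 1 ng/ml), with Golgistop for the final 4 hr. Four replicate wells were pooled per determination. Cells were surface-stained with glycolipid-loaded CD1d tetramer-PE and anti-TCR-β, fixed, permeabilised and stained for intracellular IFN-γ. Mean ± SEM of three experiments, each the mean of duplicate cultures.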
# [7] = Vβ7 TCR, SPR kinetic experiment, 25°C, 1:1 Langmuir model
"Kd ([5]; KD(eq), Vβ8.2 TCR, steady-state affinity determined in separate experiment)",NKT TCR affinity relative to CD1d-α-GalCer interaction (fold lower) ([5]; Vβ8.2 NKT TCR),kd ([5]; Vβ8.2 TCR),"Kd ([5]; affinity (KD(eq)), Vβ8.2 NKT TCR, response at equilibrium) [nM]",SMILES,ratio of peak IFN-γ response (24 hours) to peak IL-4 response (2 hours) ([1]; serum),serum IFN-γ production in vivo compared to α-GalCer ([1]; serum at 2 and 24 hr),serum IL-4 production in vivo compared to α-GalCer ([1]; serum at 2 and 24 hr),"cytokine amounts, fold lower compared to α-GalCer [2]",NKT TCR affinity relative to CD1d-α-GalCer interaction (fold lower) ([3]; Vβ7 NKT TCR),NKT cell proliferation (in words) [4],ka ([5]; Vβ8.2 TCR),IFN-γ+ NKT cells [6],"ka [3, 7] [M⁻¹ s⁻¹]","kd [3, 7] [s⁻¹]"
~2000 nM and 2000 nM,approximately 10 fold,0.29 s⁻¹ and 0.29 ± 0.02 s⁻¹,–,CCCCCCCCCCCCCCCCCCCCCCCCCC(=O)N[C@@H](CC[C@H]1O[C@H](CO)[C@H](O)[C@H](O)[C@H]1O)[C@H](O)[C@H](O)CCCCCCCCCCCCCC [α-C-GalCer],Th1-like bias,lower amounts,lower amounts,2–5 fold,approximately 10 fold,little difference in the proliferative response,225000 M⁻¹ s⁻¹ and 225000 ± 41000 M⁻¹ s⁻¹,~ 12%,–,–
–,–,0.02 s^−1 and 0.02 ± 4.5×10^−4 s^−1,300,"CCCCCCCCCCCCCCCCCCCCCCCCCC(=O)N[C@@H](CO[C@H]1O[C@H](CO)[C@H](O)[C@H](O)[C@H]1O)[C@H](O)[C@H](O)CCCCCCCCCCCCCC [α-GalCer, α-galactosylceramide, reference compound]",–,–,–,–,–,–,162000 M⁻¹ s⁻¹ and 162000 ± 9500 M⁻¹ s⁻¹,approximately 25%,231000 ± 31500,0.09 ± 0.003

# From PMC3710193 (Journal of immunology (Baltimore, Md. : 1950), 2011)
